From ChEMBL document CHEMBL1671800, “Synthesis and antimycobacterial properties of N-substituted 6-amino-5-cyanopyrazine-2-carboxamides” (2011)
≈ marks a conversion by molar mass, not a printed value. Calls of active or inactive are those of the source. The calls are words filed in the database; no cut-off is given here.

Legend:
[1] = tested on: Mycobacterium tuberculosis; test: Antimycobacterial activity against Mycobacterium tuberculosis H37Rv CNCTC My 331/88 after 14 days by microdilution method; format: functional; conditions: H37Rv CNCTC My 331/88, 336 h
In short: (§1)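 Compounds in DMSO were diluted in Šula's semisynthetic medium, pH 5.5, to final 200–3.125 μg/mL, with DMSO at most 1% (v/v). Mycobacteria were added as a suspension in isotonic saline and grown at 37 °C. MIC was read visually after 14 days as the lowest concentration inhibiting growth.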

Mycobacterium kansasii = test: Antimycobacterial activity against Mycobacterium kansasii CNCTC My 235/80 after 6 days by microdilution method; format: functional; conditions: CNCTC My 235/80, 144 h
In short: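 Compounds were dissolved in DMSO and diluted in Šula's semisynthetic medium at pH 5.5, at final concentrations of 200 to 3.125 μg/mL in twofold steps; DMSO stayed ≤1% v/v. The strain was added as a suspension in isotonic saline and incubated at 37 °C. Growth was read visually after 6 days; MIC is the lowest concentration that inhibited growth. Pyrazinamide served as standard.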

Mycobacterium avium [2] = test: Antimycobacterial activity against Mycobacterium avium CNCTC My 80/72 after 14 days by microdilution method; format: functional; conditions: CNCTC My 80/72, 336 h; in short: as §1
Mycobacterium avium [3] = test: Antimycobacterial activity against Mycobacterium avium CNCTC My 152/73 after 14 days by microdilution method; format: functional; conditions: CNCTC My 152/73, 336 h; in short: as §1
Staphylococcus aureus [4] = test: Antibacterial activity against Staphylococcus aureus CCM 4516/08 after 24 to 48 hrs by broth microdilution method; format: functional, organism-based
In short: (§2)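 Strains subcultured on Mueller-Hinton agar at 35 °C and passaged onto MHA before testing. Inoculum suspended in sterile 0.85% saline and adjusted to 0.5 McFarland (1.5×10^8 CFU/mL). Compounds in DMSO (final ≤1% v/v) in Mueller-Hinton broth at pH 7.0, with medium and DMSO-alone controls. Static incubation at 35 °C; MIC taken as 95% growth inhibition versus control at 24 and 48 h.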

Escherichia coli = test: Antibacterial activity against Escherichia coli CCM 4517 after 24 to 48 hrs by broth microdilution method; format: functional, organism-based; in short: as §2
Pseudomonas aeruginosa = test: Antibacterial activity against Pseudomonas aeruginosa CCM 1961 after 24 to 48 hrs by broth microdilution method; format: functional, organism-based; in short: as §2
Staphylococcus aureus [5] = test: Antibacterial activity against methicillin-resistant Staphylococcus aureus H 5996/08 after 24 to 48 hrs by broth microdilution method; format: functional, organism-based
In short: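 Strains were subcultured on Mueller-Hinton agar at 35 °C, and the inoculum was suspended in 0.85% saline to 0.5 McFarland (1.5×10^8 CFU/mL). Microdilution was done in Mueller-Hinton broth, pH 7.0, with final DMSO at most 1% (v/v). MIC, set at 95% growth inhibition versus control, was read after 24 and 48 h of static incubation at 35 °C.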

[6] = tested on: Staphylococcus epidermidis; test: Antibacterial activity against Staphylococcus epidermidis H 6966/08 after 24 to 48 hrs by broth microdilution method; format: functional, organism-based
Enterobacter sp. = test: Antibacterial activity against Enterobacter sp. J 14365/ 08 after 24 to 48 hrs by broth microdilution method; format: functional, organism-based
Klebsiella pneumoniae [7] = test: Antibacterial activity against Klebsiella pneumoniae D11750/08 after 24 to 48 hrs by broth microdilution method; format: functional, organism-based
Klebsiella pneumoniae [8] = test: Antibacterial activity against ESBL-positive Klebsiella pneumoniae J 14368/08 after 24 to 48 hrs by broth microdilution method; format: functional, organism-based
Candida albicans [9] = test: Antifungal activity against Candida albicans ATCC 44859 after 24 hrs by broth microdilution method; format: functional
In short: (§3)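 Broth microdilution. Compounds in DMSO were diluted twofold in RPMI 1640 with glutamine, buffered to pH 7.0 with MOPS. Final DMSO was at most 2.5% (v/v). Plates were incubated statically, in the dark and humid, at 35 °C and read at 24 and 48 h.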

Candida tropicalis [10] = test: Antifungal activity against Candida tropicalis 156 after 24 hrs by broth microdilution method; format: functional; in short: as §3
Pichia kudriavzevii [11] = test: Antifungal activity against Candida krusei E28 after 24 hrs by broth microdilution method; format: functional; in short: as §3
Nakaseomyces glabratus [12] = test: Antifungal activity against Candida glabrata 20/I after 24 hrs by broth microdilution method; format: functional; in short: as §3
Trichosporon beigelii [13] = test: Antifungal activity against Trichosporon beigelii 1188 after 24 hrs by broth microdilution method; format: functional; in short: as §3
Aspergillus fumigatus [14] = test: Antifungal activity against Aspergillus fumigatus 231 after 24 hrs by broth microdilution method; format: functional; in short: as §3
Lichtheimia corymbifera [15] = test: Antifungal activity against Absidia corymbifera 272 after 24 hrs by broth microdilution method; format: functional; in short: as §3
[16] = tested on: Trichophyton mentagrophytes; test: Antifungal activity against Trichophyton mentagrophytes 445 after 72 hrs by broth microdilution method; format: functional
In short: (§4)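 Trichophyton mentagrophytes was tested by twofold broth microdilution in MOPS-buffered RPMI 1640 with glutamine, pH 7.0, with final DMSO at most 2.5% (v/v). Incubation was static, dark and humid at 35 °C, and plates were read at 72 and 120 h.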

[17] = tested on: Trichophyton mentagrophytes; test: Antifungal activity against Trichophyton mentagrophytes 445 after 120 hrs by broth microdilution method; format: functional; in short: as §4
Candida albicans [18] = test: Antifungal activity against Candida albicans ATCC 44859 after 48 hrs by broth microdilution method; format: functional; in short: as §3
Candida tropicalis [19] = test: Antifungal activity against Candida tropicalis 156 after 48 hrs by broth microdilution method; format: functional; in short: as §3
Pichia kudriavzevii [20] = test: Antifungal activity against Candida krusei E28 after 48 hrs by broth microdilution method; format: functional; in short: as §3
Nakaseomyces glabratus [21] = test: Antifungal activity against Candida glabrata 20/I after 48 hrs by broth microdilution method; format: functional; in short: as §3
Trichosporon beigelii [22] = test: Antifungal activity against Trichosporon beigelii 1188 after 48 hrs by broth microdilution method; format: functional; in short: as §3
Aspergillus fumigatus [23] = test: Antifungal activity against Aspergillus fumigatus 231 after 48 hrs by broth microdilution method; format: functional; in short: as §3
Lichtheimia corymbifera [24] = test: Antifungal activity against Absidia corymbifera 272 after 48 hrs by broth microdilution method; format: functional; in short: as §3

| Compound | MIC [1] [µg/mL] | MIC (Mycobacterium kansasii) [µg/mL] | MIC (Mycobacterium avium [2]) [µg/mL] | MIC (Mycobacterium avium [3]) [µg/mL] | Activity (Staphylococcus aureus [4]) | Activity (Escherichia coli) | Activity (Pseudomonas aeruginosa) | Activity (Staphylococcus aureus [5]) | Activity [6] | Activity (Enterobacter sp.) | Activity (Klebsiella pneumoniae [7]) | Activity (Klebsiella pneumoniae [8]) | other results |
| --- | --- | --- | --- | --- | --- | --- | --- | --- | --- | --- | --- | --- | --- |
| CNc1nc(C(N)=O)cnc1C#N | 200 (≈ 1130 µM) | > 200 | > 200 | > 200 | inactive | inactive | inactive | inactive | inactive | inactive | inactive | inactive |  |
| CCNc1nc(C(N)=O)cnc1C#N | 100 (≈ 523 µM) | > 200 | > 200 | > 200 | inactive | inactive | inactive | inactive | inactive | inactive | inactive | inactive |  |
| CCCCNc1nc(C(N)=O)cnc1C#N | > 200 | > 200 | > 200 | > 200 | inactive | inactive | inactive | inactive | inactive | inactive | inactive | inactive |  |
| NC(=O)c1cnccn1 [PYRAZINAMIDE] | 12.5 (≈ 102 µM) | > 200 | > 200 | > 200 |  |  |  |  |  |  |  |  |  |
| CN1CCN(c2nc(C(N)=O)cnc2C#N)CC1 | > 200 | > 200 | > 200 | > 200 | inactive | inactive | inactive | inactive | inactive | inactive | inactive | inactive |  |
| CCCCCCCNc1nc(C(N)=O)cnc1C#N | 12.5 (≈ 47.8 µM) | 100 (≈ 383 µM) | 100 (≈ 383 µM) | 100 (≈ 383 µM) | inactive | inactive | inactive | inactive | inactive | inactive | inactive | inactive |  |
| CCCCCCNc1nc(C(N)=O)cnc1C#N | 12.5 (≈ 50.5 µM) | > 200 | > 200 | > 200 | inactive | inactive | inactive | inactive | inactive | inactive | inactive | inactive |  |
| CCCCCCCCNc1nc(C(N)=O)cnc1C#N | > 200 | > 200 | > 200 | > 200 | inactive | inactive | inactive | inactive | inactive | inactive | inactive | inactive |  |
| CCN(CC)c1nc(C(N)=O)cnc1C#N | > 200 | > 200 | > 200 | > 200 | inactive | inactive | inactive | inactive | inactive | inactive | inactive | inactive |  |
| OC(Cn1cncn1)(Cn1cncn1)c1ccc(F)cc1F [FLUCONAZOLE] |  |  |  |  |  |  |  |  |  |  |  |  | MIC (Candida albicans [9]; ATCC 44859, 24 h): 0.24 µM (≈ 0.0735 µg/mL); MIC (Candida tropicalis [10]; Candida tropicalis, 156, 24 h): > 500 µM; MIC (Pichia kudriavzevii [11]; E28, 24 h): 125 µM (≈ 38.3 µg/mL); MIC (Nakaseomyces glabratus [12]): 62.5 µM (≈ 19.1 µg/mL); MIC (Trichosporon beigelii [13]; Trichosporon beigelii, 1188, 24 h): 250 µM (≈ 76.6 µg/mL); MIC (Aspergillus fumigatus [14]; Aspergillus fumigatus, 231, 24 h): > 500 µM; MIC (Lichtheimia corymbifera [15]; Lichtheimia corymbifera, 272, 24 h): > 500 µM; MIC ([16]; Trichophyton mentagrophytes, 445, 72 h): 7.81 µM (≈ 2.39 µg/mL); MIC ([17]; Trichophyton mentagrophytes, 445, 120 h): 125 µM (≈ 38.3 µg/mL); MIC (Candida albicans [18]; ATCC 44859, 48 h): 0.24 µM (≈ 0.0735 µg/mL); MIC (Candida tropicalis [19]; Candida tropicalis, 156, 48 h): > 500 µM; MIC (Pichia kudriavzevii [20]; E28, 48 h): 250 µM (≈ 76.6 µg/mL); MIC (Nakaseomyces glabratus [21]): 250 µM (≈ 76.6 µg/mL); MIC (Trichosporon beigelii [22]; Trichosporon beigelii, 1188, 48 h): 500 µM (≈ 153 µg/mL); MIC (Aspergillus fumigatus [23]; Aspergillus fumigatus, 231, 48 h): > 500 µM; MIC (Lichtheimia corymbifera [24]; Lichtheimia corymbifera, 272, 48 h): > 500 µM |
| N#Cc1ncc(C(N)=O)nc1NC1CCCCCC1 | > 200 | > 200 | > 200 | > 200 | inactive | inactive | inactive | inactive | inactive | inactive | inactive | inactive |  |
| N#Cc1ncc(C(N)=O)nc1N1CCOCC1 | > 200 | > 200 | > 200 | > 200 | inactive | inactive | inactive | inactive | inactive | inactive | inactive | inactive |  |
| N#Cc1ncc(C(N)=O)nc1NC1CCCCC1 | > 200 | > 200 | > 200 | > 200 | inactive | inactive | inactive | inactive | inactive | inactive | inactive | inactive |  |
| CCCNc1nc(C(N)=O)cnc1C#N | 50 (≈ 244 µM) | > 200 | > 200 | > 200 | inactive | inactive | inactive | inactive | inactive | inactive | inactive | inactive |  |
| NYSTATIN |  |  |  |  |  |  |  |  |  |  |  |  | MIC (Candida albicans [9]): 0.98 µM; MIC (Candida tropicalis [10]): 1.95 µM; MIC (Pichia kudriavzevii [11]): 1.95 µM; MIC (Nakaseomyces glabratus [12]): 1.95 µM; MIC (Trichosporon beigelii [13]): 1.95 µM; MIC (Aspergillus fumigatus [14]): 1.95 µM; MIC (Lichtheimia corymbifera [15]): 15.6 µM; MIC [16]: 3.9 µM; MIC [17]: 7.81 µM; MIC (Candida albicans [18]): 1.95 µM; MIC (Candida tropicalis [19]): 3.9 µM; MIC (Pichia kudriavzevii [20]): 3.9 µM; MIC (Nakaseomyces glabratus [21]): 1.95 µM; MIC (Trichosporon beigelii [22]): 1.95 µM; MIC (Aspergillus fumigatus [23]): 3.9 µM; MIC (Lichtheimia corymbifera [24]): 31.2 µM |
| N#Cc1ncc(C(N)=O)nc1NC1CCCC1 | > 200 | > 200 | > 200 | > 200 | inactive | inactive | inactive | inactive | inactive | inactive | inactive | inactive |  |
